In ChEMBL document CHEMBL1126860, “Efficient inhibition of human leukocyte elastase and cathepsin G by saccharin derivatives” (J Med Chem, 1993):
Activity calls are given as the source filed them. The rule behind the calls is not given here.

What was measured:
[1] = biological target: T1, Neutrophil elastase (Homo sapiens) (UniProt P08246); assay: Apparent second-order inactivation rate constant was evaluated against human leukocyte Elastase; format: functional
T1 sequence (whole entry): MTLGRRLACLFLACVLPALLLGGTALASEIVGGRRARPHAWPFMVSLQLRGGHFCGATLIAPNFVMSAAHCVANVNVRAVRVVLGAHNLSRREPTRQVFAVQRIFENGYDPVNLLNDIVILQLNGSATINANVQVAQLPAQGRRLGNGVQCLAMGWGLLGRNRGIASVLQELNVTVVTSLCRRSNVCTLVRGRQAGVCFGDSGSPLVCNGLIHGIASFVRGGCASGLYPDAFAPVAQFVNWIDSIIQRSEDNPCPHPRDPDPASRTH

[2] = biological target: T1, Neutrophil elastase (Homo sapiens); assay: Apparent second-order inactivation rate constant was evaluated against human leukocyte Elastase; Inactive; format: functional
In short: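 Incubation method: human leukocyte elastase (300 nM) with inhibitor in 0.1 M HEPES, pH 7.25, 1% DMSO. Aliquots withdrawn periodically and assayed for residual activity with methoxysuccinyl-Ala-Ala-Pro-Val p-nitroanilide. Pseudo-first-order k_obs taken from slopes of ln(Et/Eo) versus time, then expressed as k_obs/[I] (M⁻¹ s⁻¹). Kinetics analysed by the Kitz–Wilson method.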

Row | Compound | K obs / 1 1/Ms [1] | K obs / 1 1/Ms [2]
1 | O=C(CS(=O)(=O)c1ccccc1)OCN1C(=O)c2ccccc2S1(=O)=O | 780 | 
2 | O=C(CCc1ccccc1)OCN1C(=O)c2ccccc2S1(=O)=O | 2280 | 
3 | O=C(/C=C\Sc1ccccc1)OCN1C(=O)c2ccccc2S1(=O)=O | 5700 | 
4 | O=C(C[S+]([O-])c1ccccc1)OCN1C(=O)c2ccccc2S1(=O)=O (stereo unspecified) | 800 | 
5 | O=C(/C=C/Sc1ccccc1)OCN1C(=O)c2ccccc2S1(=O)=O | 8390 | 

More lines, now with the values ahead:

Row | K obs / 1 1/Ms [1] | K obs / 1 1/Ms [2] | Compound
6 | 4750 |  | O=C1c2ccccc2S(=O)(=O)N1CF
7 |  | inactive | O=C1c2ccccc2S(=O)(=O)N1CO
8 | 140 |  | CC(=O)OCN1C(=O)c2ccccc2S1(=O)=O
9 | 2240 |  | O=C(/C=C/c1ccccc1)OCN1C(=O)c2ccccc2S1(=O)=O
10 | 1790 |  | O=C(CSc1ccccc1)OCN1C(=O)c2ccccc2S1(=O)=O
11 | 40 |  | O=C1c2ccccc2S(=O)(=O)N1Cn1ccnc1
